Source: ChEMBL document CHEMBL1154113, “Synthesis, cannabinoid receptor affinity, molecular modeling studies and in vivo pharmacological evaluation of new substituted 1-aryl-5-(1H-pyrrol-1-yl)-1H-pyrazole-3-carboxamides. 2. Effect of the 3-carboxamide substituent on the affinity and selectivity profile” (Bioorg Med Chem, 2009)
The source made the active and inactive calls. The calls are words filed in the database; no cut-off is given here.

Experiments:
Cannabinoid receptor 1 = Cannabinoid receptor 1 (Homo sapiens, UniProt P21554); assay: biochemical; format: cell-based, HEK293
Sequence of Cannabinoid receptor 1 (P21554 whole entry): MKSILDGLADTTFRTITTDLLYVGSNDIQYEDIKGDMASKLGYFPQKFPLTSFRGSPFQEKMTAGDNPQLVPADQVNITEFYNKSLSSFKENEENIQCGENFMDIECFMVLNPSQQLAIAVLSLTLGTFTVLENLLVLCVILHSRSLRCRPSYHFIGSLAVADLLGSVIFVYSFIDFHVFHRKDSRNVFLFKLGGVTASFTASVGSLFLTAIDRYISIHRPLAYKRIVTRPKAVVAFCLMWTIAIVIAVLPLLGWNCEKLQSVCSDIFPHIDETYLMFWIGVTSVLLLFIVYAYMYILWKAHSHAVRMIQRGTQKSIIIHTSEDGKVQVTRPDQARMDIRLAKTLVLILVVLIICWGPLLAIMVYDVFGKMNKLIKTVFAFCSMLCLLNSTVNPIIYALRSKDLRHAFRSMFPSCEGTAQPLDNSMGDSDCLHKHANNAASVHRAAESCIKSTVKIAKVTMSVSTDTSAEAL

Cannabinoid receptor 2 = Cannabinoid receptor 2 (Homo sapiens, UniProt P34972); assay: Displacement of [3H]CP-55940 from human recombinant CB2 receptor expressed in HEK cells; format: cell-based, HEK293
Sequence of Cannabinoid receptor 2 (P34972 whole entry): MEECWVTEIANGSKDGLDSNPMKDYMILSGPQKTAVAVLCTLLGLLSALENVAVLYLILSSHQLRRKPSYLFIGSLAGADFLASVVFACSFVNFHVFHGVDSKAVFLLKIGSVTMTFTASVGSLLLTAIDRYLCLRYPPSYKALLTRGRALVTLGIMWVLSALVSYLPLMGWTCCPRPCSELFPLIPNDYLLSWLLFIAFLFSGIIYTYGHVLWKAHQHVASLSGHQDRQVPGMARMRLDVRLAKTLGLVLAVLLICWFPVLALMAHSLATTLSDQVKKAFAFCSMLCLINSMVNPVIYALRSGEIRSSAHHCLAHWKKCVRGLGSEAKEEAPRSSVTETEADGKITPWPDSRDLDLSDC

Homo sapiens = organism: Homo sapiens; assay: Selectivity index, ratio of Ki for human recombinant CB2 receptor to Ki for human recombinant CB1 receptor
Rattus norvegicus [1] = assay: Reduction in cumulative food intake in Wistar rat at 1 mg/kg, ip measured 360 mins after lights off; format: functional; conditions: 6 h, route intraperitoneal
Procedure, shortened: (§1)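 Adult male Wistar rats, about 400 g, housed singly under an inverted 12:12 h cycle, with free access to chow and water. Groups of n = 6–8 were matched on body weight and intake and given 0, 0.1, 1 or 10 mg/kg ip, suspended in saline with a few drops of Tween 80, 30 min before lights off. Food and water were weighed at 60–360 and 1440 min. Newman–Keuls test against vehicle.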

Rattus norvegicus [2] = assay: Reduction in cumulative food intake in Wistar rat at 10 mg/kg, ip measured 360 mins after lights off; format: functional; conditions: 6 h, route intraperitoneal
Procedure, shortened: as §1

Rattus norvegicus [3] = assay: Reduction in food intake in Wistar rat at 1 mg/kg, ip after 1440 mins; format: functional, organism-based; parameters: dose 1 mg/kg
Procedure, shortened: as §1

Rattus norvegicus [4] = assay: Reduction in food intake in Wistar rat at 10 mg/kg, ip after 1440 mins; format: functional, organism-based; parameters: dose 10 mg/kg
Procedure, shortened: as §1

Rattus norvegicus [5] = assay: Reduction in cumulative water intake in Wistar rat at 0.1 to 10 mg/kg, ip measured 360 mins after lights off; format: functional, organism-based
Procedure, shortened: as §1

Rattus norvegicus [6] = assay: Reduction in cumulative water intake in Wistar rat at 0.1 to 10 mg/kg, ip after 1440 mins; format: functional, organism-based
Procedure, shortened: as §1

Row | Structure (SMILES) | Ki (Cannabinoid receptor 1) [nM] | Ki (Cannabinoid receptor 2) [nM] | Ratio Ki (Homo sapiens) | further results
1 | Cc1c(C(=O)NC2CCCCCC2)nn(-c2ccc(Cl)c(Cl)c2)c1-n1c(C)ccc1C | 12 | 4.2 | 0.35 | 
2 | Cc1c(C(=O)NCCc2ccc(Cl)cc2)nn(-c2ccc(Cl)c(Cl)c2)c1-n1cccc1 | 240 | 1200 | 5 | 
3 | Cc1c(C(=O)NCc2ccc(Cl)c(Cl)c2)nn(-c2ccc(Cl)cc2Cl)c1-n1c(C)ccc1C |  |  | 141 | inhibition in vivo at 1 mg/kg (Rattus norvegicus [1]): 15%; inhibition in vivo at 10 mg/kg (Rattus norvegicus [2]): 25%; Activity (Rattus norvegicus [3]): Active; Activity (Rattus norvegicus [4]): Active; Activity (Rattus norvegicus [5]): inactive; Activity (Rattus norvegicus [6]): inactive
4 | Cc1c(C(=O)NCCc2ccc(Cl)cc2Cl)nn(-c2ccc(F)cc2F)c1-n1c(C)ccc1C | 41 | 721 | 17.6 | 
5 | COc1ccc(CCNC(=O)c2nn(-c3ccc(F)cc3F)c(-n3c(C)ccc3C)c2C)cc1Cl | 99 | > 3940 | > 39.8 | 
6 | Cc1c(C(=O)N[C@@H](C)C2CCCCC2)nn(-c2ccc(Cl)c(Cl)c2)c1-n1cccc1 | 3.4 | 2.4 | 0.71 | 
7 | Cc1c(C(=O)NC(C)c2ccccc2)nn(-c2ccc(Cl)c(Cl)c2)c1-n1c(C)ccc1C (centres undefined) | 80 | 5.7 | 0.071 | 
8 | Cc1c(C(=O)NCCc2ccc(Cl)c(Cl)c2)nn(-c2ccc(F)cc2F)c1-n1c(C)ccc1C | 54 | > 3940 | > 73 | 
9 | Cc1c(C(=O)NCCc2ccc(Cl)c(Cl)c2)nn(-c2ccc(Cl)cc2Cl)c1-n1cccc1 | 157 | > 3940 | > 25.1 | 
10 | Cc1c(C(=O)NC2CCCCCC2)nn(-c2ccc(Cl)c(Cl)c2)c1-n1cccc1 | 5.6 | 1.3 | 0.23 | 
11 | COc1cc(CNC(=O)c2nn(-c3ccc(Cl)cc3Cl)c(-n3c(C)ccc3C)c2C)c(Br)c(OC)c1OC | 144 | 553 | 3.84 | 
12 | COc1ccc(CCNC(=O)c2nn(-c3ccc(Cl)cc3Cl)c(-n3cccc3)c2C)cc1Cl | 368 | 2890 | 7.84 | 
13 | Cc1c(C(=O)NCc2ccc(Cl)cc2)nn(-c2ccc(F)cc2F)c1-n1cccc1 | 340 | 3400 | 10 | 
14 | Cc1c(C(=O)Nc2ccc(Cl)cc2)nn(-c2ccc(Cl)cc2Cl)c1-n1cccc1 | 120 | 80 | 0.67 | 
15 | COc1ccc(CCNC(=O)c2nn(-c3ccc(Cl)cc3Cl)c(-n3c(C)ccc3C)c2C)cc1Cl | 112 | 3480 | 31.1 | 
16 | Cc1c(C(=O)NCc2ccc(Cl)cc2)nn(-c2ccc(F)cc2F)c1-n1c(C)ccc1C | 56 | > 3940 | > 70.4 | 
17 | Cc1c(C(=O)NC2CCCC2)nn(-c2ccc(Cl)cc2Cl)c1-n1cccc1 | 84 | 170 | 2.02 | 
18 | Cc1c(C(=O)NCCc2ccc(Cl)cc2)nn(-c2ccc(Cl)cc2Cl)c1-n1c(C)ccc1C | 30 | > 3940 | > 131 | 
19 | Cc1c(C(=O)NC(c2ccccc2)c2ccc(Cl)cc2)nn(-c2ccc(Cl)c(Cl)c2)c1-n1c(C)ccc1C (centres undefined) | > 2820 | > 3940 |  | 
20 | Cc1c(C(=O)Nc2ccc(Cl)cc2)nn(-c2ccc(Cl)cc2Cl)c1-n1c(C)ccc1C | 96 | > 3940 | > 41 | 
21 | Cc1c(C(=O)NC2CCCCCC2)nn(-c2ccc(F)cc2F)c1-n1cccc1 | 560 | 200 | 0.36 | 
22 | COc1cc(CNC(=O)c2nn(-c3ccc(F)cc3F)c(-n3c(C)ccc3C)c2C)c(Br)c(OC)c1OC | 165 | 373 | 2.26 | 
23 | Cc1c(C(=O)NCCc2ccc(Cl)c(Cl)c2)nn(-c2ccc(F)cc2F)c1-n1cccc1 | 310 | 1290 | 4.16 | 
24 | Cc1c(C(=O)NCCc2ccc(Cl)cc2)nn(-c2ccc(Cl)cc2Cl)c1-n1cccc1 | 70 | > 3940 | > 56.2 | 
25 | Cc1c(C(=O)NC2CCCCCC2)nn(-c2ccc(Cl)cc2Cl)c1-n1c(C)ccc1C | 56 | 80 | 1.43 | 
26 | Cc1c(C(=O)Nc2ccc(Cl)cc2)nn(-c2ccc(F)cc2F)c1-n1cccc1 | 2100 | > 3940 | 3.76 | 
27 | Cc1c(C(=O)NCc2ccc(Cl)cc2)nn(-c2ccc(Cl)c(Cl)c2)c1-n1cccc1 | 70 | 100 | 1.43 | 
